Assay results from ChEMBL document CHEMBL4665664, “Discovery of Orally Active Hydroxyethylamine Based SPPL2a Inhibitors” (ACS Med Chem Lett, 2019).
Activity calls are given as the source filed them. No cut-off for these calls is given here.

Experiments:
[1] = biological target: T1, Signal peptide peptidase-like 2A (Mus musculus, UniProt Q9JJF9); test: Inhibition of mouse SPPL2a cotransfected with EGFP-NLP-fused TNFalpha (1 to 77 residues)-NTF incubated for 24 hrs by Hoechst staining based Cellomics ArrayScan analysis
T1 sequence (Q9JJF9 whole entry): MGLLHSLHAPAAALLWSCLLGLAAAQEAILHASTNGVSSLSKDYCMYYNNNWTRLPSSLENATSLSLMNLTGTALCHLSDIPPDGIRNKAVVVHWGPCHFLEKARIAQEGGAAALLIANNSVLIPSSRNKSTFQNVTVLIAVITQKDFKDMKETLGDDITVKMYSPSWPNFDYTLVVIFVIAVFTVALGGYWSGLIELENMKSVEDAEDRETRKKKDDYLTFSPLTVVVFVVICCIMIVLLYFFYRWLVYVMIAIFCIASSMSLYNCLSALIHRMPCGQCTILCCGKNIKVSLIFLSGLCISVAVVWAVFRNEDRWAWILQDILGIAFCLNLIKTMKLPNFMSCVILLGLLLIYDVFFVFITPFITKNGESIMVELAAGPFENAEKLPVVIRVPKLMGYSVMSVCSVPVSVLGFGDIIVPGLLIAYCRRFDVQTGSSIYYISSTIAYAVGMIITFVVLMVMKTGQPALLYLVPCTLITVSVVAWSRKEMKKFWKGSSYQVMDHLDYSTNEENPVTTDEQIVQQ

[2] = Dose normalized AUC in Balb/c mouse at 20 mg/kg, po by LC/MS/MS analysis; type: ADME, organism-based; conditions: in vivo
In short: (§1)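 Balb/c mice dosed 5 mg/kg i.v. and 20 mg/kg p.o. in PEG300/D5W (3:1); plasma concentration profile taken as mean of three animals; PK parameters derived from these profiles.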

[3] = biological target: T2, Signal peptide peptidase-like 2A (Mus musculus) (UniProt Q9JJF9); test: Inhibition of SPPL2a in mouse whole blood assessed as […] in CD74/p8 NTF accumulation at 4 uM incubated for 5 hrs by flow cytometric analysis based assay; type: tissue-based
T2 sequence (whole entry): T1 sequence (Q9JJF9 whole entry)

[4] = Drug uptake in mouse spleen at 30 mg/kg, po measured after 4 hrs by LC/MS/MS analysis; type: ADME, organism-based; conditions: read-out: Drug uptake
In short: (§2)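 Single oral dose of 10, 30 or 100 mg/kg in PEG300/D5W (3:1); total plasma and spleen concentrations measured at termination, 4 h post-dose; reported as means ± SEM.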

[5] = Drug uptake in mouse spleen at 100 mg/kg, po measured after 4 hrs by LC/MS/MS analysis; type: ADME, organism-based; conditions: read-out: Drug uptake; in short: as §2
[6] = Half life in Balb/c mouse at 5 mg/kg, iv and 20 mg/kg, po by LC/MS/MS analysis; type: ADME, organism-based; conditions: in vivo; in short: as §1
[7] = Volume of distribution in Balb/c mouse at 5 mg/kg, iv and 20 mg/kg, po by LC/MS/MS analysis; type: ADME, organism-based; conditions: in vivo; in short: as §1
[8] = Drug uptake in mouse spleen at 10 mg/kg, po measured after 4 hrs by LC/MS/MS analysis; type: ADME, organism-based; conditions: read-out: Drug uptake; in short: as §2
[9] = Total plasma concentration in mouse at 100 mg/kg, po measured after 4 hrs by LC/MS/MS analysis; type: ADME, organism-based; in short: as §2
[10] = biological target: T1, Signal peptide peptidase-like 2A; test: Inhibition of SPPL2a in Balb/c mouse A20 cells assessed as […] in CD74/p8 NTF accumulation incubated for overnight by Western blot analysis; type: cell-based
In short: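 Endogenous CD74/p8 NTF processing in mouse B cell line A20 measured by quantitative Western blot; IC50 derived.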

[11] = Total plasma concentration in mouse at 10 mg/kg, po measured after 4 hrs by LC/MS/MS analysis; type: ADME, organism-based; in short: as §2
[12] = biological target: T3, Signal peptide peptidase-like 2B (Homo sapiens, UniProt Q8TCT7); test: Inhibition of SPPL2b in human U2OS cells cotransfected with EGFP-labeled TNFalpha (1 to 76 residues)-NTF incubated for 24 hrs by Hoechst staining based Cellomics ArrayScan analysis; type: cell-based
T3 sequence (Q8TCT7 whole entry): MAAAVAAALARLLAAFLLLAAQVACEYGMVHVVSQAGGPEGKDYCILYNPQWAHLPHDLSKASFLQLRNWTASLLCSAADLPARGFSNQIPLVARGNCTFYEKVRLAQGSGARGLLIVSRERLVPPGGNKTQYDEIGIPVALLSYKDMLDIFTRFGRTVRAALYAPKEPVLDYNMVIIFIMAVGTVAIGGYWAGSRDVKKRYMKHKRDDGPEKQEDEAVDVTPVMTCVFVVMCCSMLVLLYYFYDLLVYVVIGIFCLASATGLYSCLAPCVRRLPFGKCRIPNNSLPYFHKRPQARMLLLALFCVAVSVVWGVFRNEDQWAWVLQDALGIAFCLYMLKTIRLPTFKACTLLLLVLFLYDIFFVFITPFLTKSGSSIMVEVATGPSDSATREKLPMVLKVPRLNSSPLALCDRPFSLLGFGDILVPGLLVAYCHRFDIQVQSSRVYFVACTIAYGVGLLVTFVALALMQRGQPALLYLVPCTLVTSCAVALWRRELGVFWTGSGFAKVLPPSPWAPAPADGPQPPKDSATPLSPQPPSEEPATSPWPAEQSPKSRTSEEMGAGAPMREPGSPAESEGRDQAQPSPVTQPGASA

[13] = Total plasma concentration in mouse at 30 mg/kg, po measured after 4 hrs by LC/MS/MS analysis; type: ADME, organism-based; in short: as §2
Gamma-secretase = test: Inhibition of gamma-secretase (unknown origin) expressed in HEK293 cells cotransfected with Notch1-VP16-GAL4 fusion and Gal4 luciferase reporter plasmid incubated for 24 hrs by luciferase reporter gene assay luminescence assay; type: cell-based, Homo sapiens
[14] = Oral bioavailability in Balb/c mouse at 20 mg/kg by LC/MS/MS analysis; type: ADME, organism-based; conditions: in vivo; in short: as §1

IC50 [1]: 5 nM
AUC/dose [2]: 282 nM·h
inhibition [3]: Active
concentration at 4 h [4]: 12.7 µM
concentration at 4 h [5]: 53.3 µM
half-life [6]: 5 h
Vd [7]: 12.3 L/kg
concentration at 4 h [8]: 6 µM
concentration at 4 h [9]: 1.17 µM
IC50 [10]: 150 nM
concentration at 4 h [11]: 0.12 µM
IC50 [12]: 270 nM
concentration at 4 h [13]: 0.25 µM
IC50 (Gamma-secretase): 1300 nM
bioavailability [14]: 35%
SMILES: CC(C)(C)c1ccc(S(=O)(=O)N(C[C@H](O)[C@@H](N)c2ccc(OC(F)(F)F)cc2)C2CCC2)cc1
